The test system of assay [1] is HepG2. The experiment in a line: Induction of apoptosis in human HepG2 cells assessed as late apoptotic cells at 20 uM after 48 hrs by Annexin-V-FITC/propidium iodide staining-based flow cytometric analysis (reference value: 0.29%). It is filed as functional. Background: Flow cytometry measures light scatter and fluorescence of single cells or particles in a stream.

The target in assay [2] is T1, Nuclear factor erythroid 2-related factor 2 (Homo sapiens) (UniProt Q16236).
T1 sequence (whole entry): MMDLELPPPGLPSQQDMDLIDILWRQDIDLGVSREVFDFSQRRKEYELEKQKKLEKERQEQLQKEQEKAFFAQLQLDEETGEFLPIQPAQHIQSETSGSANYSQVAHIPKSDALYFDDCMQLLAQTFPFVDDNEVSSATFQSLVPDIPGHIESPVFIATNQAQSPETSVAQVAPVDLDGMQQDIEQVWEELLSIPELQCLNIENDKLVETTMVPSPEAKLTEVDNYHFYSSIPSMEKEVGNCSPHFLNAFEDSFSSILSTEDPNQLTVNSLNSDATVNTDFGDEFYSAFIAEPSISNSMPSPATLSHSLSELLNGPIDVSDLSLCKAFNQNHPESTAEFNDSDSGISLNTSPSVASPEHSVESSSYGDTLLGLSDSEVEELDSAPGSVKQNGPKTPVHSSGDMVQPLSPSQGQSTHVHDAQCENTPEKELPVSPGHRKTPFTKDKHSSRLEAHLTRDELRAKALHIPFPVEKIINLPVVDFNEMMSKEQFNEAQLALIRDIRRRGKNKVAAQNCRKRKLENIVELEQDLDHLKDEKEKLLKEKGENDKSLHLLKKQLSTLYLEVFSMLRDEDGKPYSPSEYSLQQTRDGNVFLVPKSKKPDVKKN
Put plainly: Activation of NRF2 in human HepG2 cells after 6 hrs by spectrophotometric analysis. It is filed as cell-based. In a few lines:
(§1)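 HepG2 cells treated 2, 4 and 8 h at 20 µM, or 6 h at 5, 10 and 20 µM. Nuclear extracts were prepared by hypotonic lysis and detergent, then 14,000 g spin at 4 °C. Nrf2 DNA-binding was measured by TransAM ELISA: nuclear extract incubated 1 h at room temperature in wells, anti-Nrf2 (1:1000) 1 h, HRP secondary (1:1000), developing solution 2-15 min, stop solution.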

Assay [3] concerns the target T1, Nuclear factor erythroid 2-related factor 2 (Homo sapiens). Put plainly: Activation of NRF2 in human HepG2 cells at 20 uM by spectrophotometric analysis. It is filed as cell-based. Particulars: TDE = time-dependent effect. In a few lines: as §1
Assay [4] concerns HepG2. The experiment in a line: Cell cycle arrest in human HepG2 cells assessed as accumulation at S phase after 48 hrs by DAPI staining-based flow cytometric analysis. It is filed as functional. A digest of the protocol:
(§2)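 HepG2 cells were exposed for 48 h to 5, 10 or 20 of each agent, alongside a vehicle control. About […] cells were harvested and washed twice in PBS. DNA content was read by flow cytometry on 10,000 events, giving the percentage of cells in each phase relative to control.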

In assay [5] the test system is HepG2. The experiment in a line: Induction of apoptosis in human HepG2 cells assessed as early apoptotic cells at 10 uM after 48 hrs by Annexin-V-FITC/propidium iodide staining-based flow cytometric analysis (reference value: 0.14%). It is filed as functional.
Assay [6] concerns HepG2. Put plainly: Cell cycle arrest in human HepG2 cells assessed as accumulation at S phase at 20 uM after 48 hrs by DAPI staining-based flow cytometric analysis relative to control. It is filed as functional. In a few lines: (§3)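 HepG2 cells cultured at 37 °C, 5% CO2, exposed 48 h to 5, 10 or 20 µM. Cells harvested, washed twice in PBS, and DNA content of 10,000 events read by flow cytometry. Phase proportions compared with vehicle control; significance at p<0.05 and p<0.01.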

Assay [7] concerns HepG2. Put plainly: Induction of apoptosis in human HepG2 cells assessed as late apoptotic cells at 5 uM after 48 hrs by Annexin-V-FITC/propidium iodide staining-based flow cytometric analysis (reference value: 0.29%). It is filed as functional.
The next assay has as its system HCT-116. The experiment in a line: Cytotoxicity against human HCT116 cells after 72 hrs by MTT assay. It is filed as functional, cell-based. The note with it: HCT-116, 72 h. In a few lines: (§4)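 Cells were grown in RPMI-1640 or DMEM with 10% NBS or FBS and 100 U/mL penicillin, at 37 °C under 5% CO₂. After 72 h with a range of compound concentrations, MTT was added for a further 4 h at 37 °C. Formazan was dissolved in DMSO and absorbance read at 570 and 630 nm. Assays ran in triplicate across three independent experiments, and IC₅₀ was calculated for 50% loss of viability.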
(In general: Tetrazolium assays rely on reduction of a dye to a coloured formazan, in cell work by metabolically active cells.)

Another assay concerns Vero. The experiment in a line: Cytotoxicity against African green monkey Vero cells after 72 hrs by MTT assay. It is filed as cell-based. The note with it: Chlorocebus sabaeus.
A short description of assay [8]: Cytotoxicity against human SH-SY5Y cells after 72 hrs by MTT assay. It is filed as functional, cell-based. A digest of the protocol: as §4
Assay [9] concerns HepG2. Put plainly: Cytotoxicity against human HepG2 cells after 72 hrs by MTT assay. It is filed as functional, cell-based. Particulars: HepG2, 72 h. In a few lines: as §4
Assay [10] has as its system HepG2. The experiment in a line: Cell cycle arrest in human HepG2 cells assessed as accumulation at G2/M phase at 5 to 20 uM after 48 hrs by DAPI staining-based flow cytometric analysis. It is filed as functional. In a few lines: as §3
Assay [11] has as its system HepG2. Put plainly: Cell cycle arrest in human HepG2 cells assessed as decrease in accumulation at G0/G1 phase after 48 hrs by DAPI staining-based flow cytometric analysis. It is filed as functional. A digest of the protocol:
as §2

A further assay relates to A549. The experiment in a line: Cytotoxicity against human A549 cells after 72 hrs by MTT assay. It is filed as functional, cell-based. The note with it: A549, 72 h. In a few lines:
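After 72 h with a range of compound concentrations, MTT was added for a further 4 h at 37 °C. Formazan was dissolved in DMSO and absorbance read at 570 and 630 nm. Assays ran in triplicate across three independent experiments, and IC₅₀ was calculated for 50% loss of viability.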

For the next assay, the system named is MCF7. Put plainly: Cytotoxicity against human MCF7 cells after 72 hrs by MTT assay. It is filed as functional, cell-based. The note with it: MCF7, 72 h. A digest of the protocol: as §4
Assay [12] relates to HepG2. The experiment in a line: Induction of apoptosis in human HepG2 cells assessed as early apoptotic cells at 5 uM after 48 hrs by Annexin-V-FITC/propidium iodide staining-based flow cytometric analysis (reference value: 0.14%). It is filed as functional.
Assay [13] has as its system HepG2. Put plainly: Induction of apoptosis in human HepG2 cells assessed as early apoptotic cells at 20 uM after 48 hrs by Annexin-V-FITC/propidium iodide staining-based flow cytometric analysis (reference value: 0.14%). It is filed as functional.
Assay [14] has as its system HepG2. The experiment in a line: Induction of apoptosis in human HepG2 cells assessed as late apoptotic cells at 10 uM after 48 hrs by Annexin-V-FITC/propidium iodide staining-based flow cytometric analysis (reference value: 0.29%). It is filed as functional.

pIC50: −log10 of the molar value. Activity calls are given as the source filed them. The calls are words filed in the database; no cut-off is given here.

By pIC50 is commonly meant the negative decadic logarithm of the IC50, by convention in mol/L. For `C[S+]([O-])CCCCN=C=S` (stereo unspecified) [SULFORAPHANE], the Activity with HepG2 [1] is 4.19%; in assay [2], “Dose-dependent effect”; in assay [3] it was “tde”; with HepG2 [4], “Dose-dependent effect”; in the assay with HepG2 [5], 0.44%; with HepG2 [6] it was 5.9%. For the same compound, the Activity was 0.73% with HepG2 [7]; “Dose-dependent effect” in the assay on HepG2 [11]; 0.15% with HepG2 [12]; 0.9% in the assay on HepG2 [13]; 1.22% in the assay on HepG2 [14]. The pIC50 is 4.94 in the assay on HCT-116; 4.86 in the assay with Vero; 4.88 in assay [8]; 4.85 in the assay with HepG2 [9]; 4.66 in the assay on A549; 4.75 in the assay with MCF7. For the same compound, the outcome in the assay with HepG2 [10] was Active.
With `[O-][S+](CCCCN=C=S)Cc1ccccc1` (stereo unspecified), the Activity with HepG2 [1] is 25.33%; in assay [2], “Dose-dependent effect”; in [3], “tde”; in the assay on HepG2 [4], “Dose-dependent effect”; in the assay with HepG2 [5], 0.72%; in the assay on HepG2 [6], 9.11%. Besides, the Activity was 1.78% in the assay on HepG2 [7]; “Dose-dependent effect” with HepG2 [11]; 0.39% in the assay with HepG2 [12]; 0.24% in the assay with HepG2 [13]; 10.91% in the assay with HepG2 [14]. Further, the pIC50 in the assay on HCT-116 was 5.44; in the assay with Vero, 5.31; in assay [8], 5.28; in the assay on HepG2 [9], 5.55; in the assay with A549 it was 5.13; with MCF7, 5.48. In addition, the outcome in the assay with HepG2 [10] was Active.

(Values after ChEMBL document CHEMBL2390922, “Synthesis and biological evaluation of sulforaphane derivatives as potential antitumor agents” (Eur J Med Chem, 2013).)
